Laboratory results taken from ChEMBL document CHEMBL1795316, “Synthesis and biological evaluation of α-ketoamides as inhibitors of the Dengue virus protease with antiviral activity in cell-culture” (Bioorg Med Chem, 2011).
The source made the active and inactive calls. The rule behind the calls is not given here.

Columns and labels:
Dengue virus = assay: Inhibition of Dengue virus NS2B-NS3 serine protease expressed in Escherichia coli BL 21 (DE3) at 50 uM preincubated for 15 mins before substrate addition measured after 15 mins by fluorimetric analysis
How it was run: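 Recombinant NS2B hydrophilic cofactor linked through a glycine linker to NS3pro, His-purified on Ni2+ resin. Enzyme preincubated 15 min with inhibitor at 50 μM. Internally quenched substrate added to 50 μM final. Fluorescence read at ex 320/em 405 nm for 15 min, with initial slope per second as activity. Triplicate runs averaged.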

[1] = molecular target: Genome polyprotein (West Nile virus) (UniProt P06935); assay: Inhibition of West Nile virus NS2B-NS3 serine protease at 50 uM preincubated for 15 mins before substrate addition measured after 15 mins by fluorimetric analysis
How it was run: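 WNV NS2B-NS3 protease at 150 nM final, preincubated 15 min with inhibitor at 50 μM. Abz-GLKRGG-3-(NO2)Y internally quenched substrate added to 50 μM final. Continuous fluorescence read for 15 min, with initial slope per second as activity.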

[2] = molecular target: Prothrombin (Homo sapiens) (UniProt P00734); assay: Inhibition of thrombin at 25 uM preincubated for 15 mins before Boc-Val-Pro-Arg-AMC substrate addition measured after 10 mins by microtiter fluorescence plate reader analysis
Huh-7 = assay: Cytotoxicity against human HuH7 cells assessed as reduction of cell viability at up to 100 uM after 48 hrs by luciferase assay; type: cell-based; conditions: huh-7, 48 h
How it was run: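 Huh-7-Fluc cells exposed to compounds up to 100 μM for 48 h at 37 °C, 5% CO2. Cells then lysed and luciferase activity read as a surrogate of viability, alongside visual inspection of cells.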

dengue virus type 2 [3] = assay: Antiviral activity against Dengue virus 2 infected in human Huh-7 cells assessed as inhibition of viral replication at 1 to 25 uM treated 4 hrs after infection measured after 24 hrs by reporter gene assay; type: functional, organism-based
dengue virus type 2 [4] = assay: Antiviral activity against Dengue virus 2 infected in human Huh-7 cells assessed as reduction of viral titers at non-cytotoxic concentration after 24 hrs by reporter gene assay relative to control; type: functional
How it was run: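 Huh-7 cells were infected with wild-type DenV-2 at an MOI of 1 TCID50 per cell. Compounds were added to the supernatants 4 h post-infection, with 1% final DMSO as the diluent control. Infectious titers were determined 24 h post-infection by limiting-dilution assay, with three independent experiments. Cytotoxicity was measured in Huh-7-Fluc cells after 48 h at 37 °C by luciferase read-out and visual inspection.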

Chain of Genome polyprotein (West Nile virus) (P06935 whole entry): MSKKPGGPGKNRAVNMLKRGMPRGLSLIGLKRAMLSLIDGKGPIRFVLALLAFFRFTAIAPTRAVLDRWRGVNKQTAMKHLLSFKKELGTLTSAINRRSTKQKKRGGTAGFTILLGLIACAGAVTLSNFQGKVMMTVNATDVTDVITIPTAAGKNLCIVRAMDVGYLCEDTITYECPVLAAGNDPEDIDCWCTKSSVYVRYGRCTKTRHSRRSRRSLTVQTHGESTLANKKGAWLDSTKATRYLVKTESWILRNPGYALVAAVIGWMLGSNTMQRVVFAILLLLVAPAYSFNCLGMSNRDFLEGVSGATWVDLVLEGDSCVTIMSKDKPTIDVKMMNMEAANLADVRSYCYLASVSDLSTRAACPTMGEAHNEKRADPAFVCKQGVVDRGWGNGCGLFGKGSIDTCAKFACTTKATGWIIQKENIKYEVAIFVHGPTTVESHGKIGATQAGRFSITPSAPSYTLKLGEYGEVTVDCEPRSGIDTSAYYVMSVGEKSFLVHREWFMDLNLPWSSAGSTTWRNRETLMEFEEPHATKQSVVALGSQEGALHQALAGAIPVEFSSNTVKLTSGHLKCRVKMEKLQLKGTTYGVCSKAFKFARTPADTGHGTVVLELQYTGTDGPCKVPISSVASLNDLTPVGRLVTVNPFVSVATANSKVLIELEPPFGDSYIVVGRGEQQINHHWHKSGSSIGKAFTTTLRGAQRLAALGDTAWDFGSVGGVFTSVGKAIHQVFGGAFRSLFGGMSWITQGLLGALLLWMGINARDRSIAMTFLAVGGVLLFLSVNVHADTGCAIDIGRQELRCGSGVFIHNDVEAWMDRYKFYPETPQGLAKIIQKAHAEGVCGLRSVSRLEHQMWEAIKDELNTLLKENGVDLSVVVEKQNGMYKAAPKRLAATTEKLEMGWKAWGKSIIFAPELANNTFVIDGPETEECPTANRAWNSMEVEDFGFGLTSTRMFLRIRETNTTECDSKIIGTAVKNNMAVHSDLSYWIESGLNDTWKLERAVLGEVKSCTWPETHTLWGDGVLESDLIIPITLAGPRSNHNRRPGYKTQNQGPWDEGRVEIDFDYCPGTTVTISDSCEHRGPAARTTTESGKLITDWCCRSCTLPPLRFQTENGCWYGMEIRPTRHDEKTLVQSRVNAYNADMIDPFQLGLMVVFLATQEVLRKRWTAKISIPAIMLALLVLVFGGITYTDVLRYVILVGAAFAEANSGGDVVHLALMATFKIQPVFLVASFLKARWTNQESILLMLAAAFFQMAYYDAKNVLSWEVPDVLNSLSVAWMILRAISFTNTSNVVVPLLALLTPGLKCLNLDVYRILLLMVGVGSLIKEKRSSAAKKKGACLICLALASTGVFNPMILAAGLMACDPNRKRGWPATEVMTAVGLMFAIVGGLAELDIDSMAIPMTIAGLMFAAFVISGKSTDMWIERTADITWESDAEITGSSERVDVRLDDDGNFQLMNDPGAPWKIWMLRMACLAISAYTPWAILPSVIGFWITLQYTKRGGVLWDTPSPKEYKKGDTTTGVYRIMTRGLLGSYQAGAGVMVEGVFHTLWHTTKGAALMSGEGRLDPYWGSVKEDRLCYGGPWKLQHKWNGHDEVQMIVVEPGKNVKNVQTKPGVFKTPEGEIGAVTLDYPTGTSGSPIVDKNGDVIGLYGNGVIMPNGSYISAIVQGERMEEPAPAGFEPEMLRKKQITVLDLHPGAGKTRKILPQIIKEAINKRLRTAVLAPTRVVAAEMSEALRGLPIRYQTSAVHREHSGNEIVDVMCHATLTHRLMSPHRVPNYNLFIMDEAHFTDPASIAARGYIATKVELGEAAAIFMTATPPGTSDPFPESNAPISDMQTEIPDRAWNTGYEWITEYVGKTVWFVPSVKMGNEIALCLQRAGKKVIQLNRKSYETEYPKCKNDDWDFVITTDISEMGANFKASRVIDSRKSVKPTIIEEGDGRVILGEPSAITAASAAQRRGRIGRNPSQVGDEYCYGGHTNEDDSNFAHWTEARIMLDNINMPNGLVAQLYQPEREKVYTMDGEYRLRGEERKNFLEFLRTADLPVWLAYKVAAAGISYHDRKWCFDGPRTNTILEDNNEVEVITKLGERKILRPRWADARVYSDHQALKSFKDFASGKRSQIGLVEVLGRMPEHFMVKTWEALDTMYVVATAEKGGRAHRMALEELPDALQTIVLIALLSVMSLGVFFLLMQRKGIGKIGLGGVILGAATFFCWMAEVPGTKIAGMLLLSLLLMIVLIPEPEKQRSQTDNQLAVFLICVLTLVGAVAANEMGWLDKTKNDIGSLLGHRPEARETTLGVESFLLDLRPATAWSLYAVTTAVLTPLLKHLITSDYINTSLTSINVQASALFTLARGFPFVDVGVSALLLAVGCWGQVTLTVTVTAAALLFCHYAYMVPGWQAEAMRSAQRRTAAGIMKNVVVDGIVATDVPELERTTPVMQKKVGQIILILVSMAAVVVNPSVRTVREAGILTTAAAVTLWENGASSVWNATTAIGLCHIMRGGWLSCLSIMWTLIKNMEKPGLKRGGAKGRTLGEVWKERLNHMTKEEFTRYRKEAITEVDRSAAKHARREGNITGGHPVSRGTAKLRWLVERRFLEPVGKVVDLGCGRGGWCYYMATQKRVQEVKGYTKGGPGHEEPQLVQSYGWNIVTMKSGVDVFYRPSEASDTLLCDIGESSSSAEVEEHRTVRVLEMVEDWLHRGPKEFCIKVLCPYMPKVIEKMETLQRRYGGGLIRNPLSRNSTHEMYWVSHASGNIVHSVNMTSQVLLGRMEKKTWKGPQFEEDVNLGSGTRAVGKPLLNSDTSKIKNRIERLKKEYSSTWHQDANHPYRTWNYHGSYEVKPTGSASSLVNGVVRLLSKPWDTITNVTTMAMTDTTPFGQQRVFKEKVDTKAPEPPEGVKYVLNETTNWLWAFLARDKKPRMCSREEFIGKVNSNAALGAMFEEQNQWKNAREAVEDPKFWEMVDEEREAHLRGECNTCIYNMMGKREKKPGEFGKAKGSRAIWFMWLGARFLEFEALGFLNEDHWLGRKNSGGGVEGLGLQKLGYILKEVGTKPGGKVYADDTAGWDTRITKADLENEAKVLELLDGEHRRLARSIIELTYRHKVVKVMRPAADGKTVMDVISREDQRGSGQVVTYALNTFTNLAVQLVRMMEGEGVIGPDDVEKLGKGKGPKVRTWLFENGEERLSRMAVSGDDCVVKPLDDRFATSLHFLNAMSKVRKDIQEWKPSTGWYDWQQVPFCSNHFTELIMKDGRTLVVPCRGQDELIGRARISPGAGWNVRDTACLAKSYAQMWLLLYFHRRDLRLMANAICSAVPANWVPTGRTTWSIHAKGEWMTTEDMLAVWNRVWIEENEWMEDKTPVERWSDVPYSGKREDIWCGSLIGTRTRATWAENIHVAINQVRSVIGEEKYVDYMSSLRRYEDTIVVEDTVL

Row | Structure (SMILES) | inhibition (Dengue virus) [%] | other results
1 | CC(C)(C)NC(=O)C(=O)/C=C/c1cccc([N+](=O)[O-])c1 | 9.6 | –
2 | CC(C)(C)NC(=O)C(=O)/C=C/c1ccccc1[N+](=O)[O-] | 12.9 | –
3 | O=C(/C=C/c1ccccc1)C(=O)NC1CC1 | 31.2 | inhibition [1]: 20%; inhibition [2]: 17.1%
4 | C/C(=C\C(=O)C(=O)NC(C)(C)C)c1ccccc1 | 19.6 | –
5 | CC(C)(C)NC(=O)C(=O)/C=C/c1ccccc1 | 26.3 | inhibition [1]: 20%; inhibition [2]: 19.6%
6 | CC(C)(C)NC(=O)C(=O)/C=C/c1ccncc1 | 18.4 | –
7 | CC(C)(C)NC(=O)C(=O)/C=C/c1ccc([N+](=O)[O-])cc1 | 12.7 | –
8 | CC(C)(C)NC(=O)C(O)/C=C/c1ccccc1 (stereo unspecified) | 8.2 | –
9 | CC(NC(=O)C(=O)/C=C/c1ccccc1)c1ccccc1 (stereo unspecified) | 0 | inhibition [1]: 12.2%; inhibition [2]: 5.1%
10 | CC(C)(C)NC(=O)C(=O)/C=C/c1c[nH]c2ccccc12 | 39.1 | inhibition [1]: 40.6%; inhibition [2]: 16.9%; Activity (Huh-7): Non-toxic; Activity (dengue virus type 2 [3]): Active; fold change (FC) (dengue virus type 2 [4]): 1000
11 | CC(C)(C)NC(=O)C(=O)/C=C/c1ccc(O)cc1 | 37.6 | inhibition [1]: 31.4%; inhibition [2]: 17.3%
12 | CNC(=O)C(=O)/C=C/c1ccccc1 | 26.9 | –
13 | O=C(/C=C/c1ccccc1)C(=O)NCc1ccncc1 | 29.9 | –
14 | CC(C)(C)NC(=O)C(=O)C1CC1c1ccccc1 (stereo unspecified) | 7.4 | –
15 | CCC/C=C/C(=O)C(=O)NC(C)(C)C | 4.4 | –
16 | CC(C)(C)NC(=O)C(=O)CCc1ccccc1 | 0 | Activity (dengue virus type 2 [3]): inactive
17 | CC(C)(C)NC(=O)C(=O)/C=C/c1ccc(Cl)cc1 | 15.9 | inhibition [1]: 6.3%; inhibition [2]: 6.7%
18 | CC(C)c1ccc(/C=C/C(=O)C(=O)NC(C)(C)C)cc1 | 25.5 | –
19 | CC(C)(C)NC(=O)C(=O)/C=C/c1ccc(F)cc1 | 23.9 | –
20 | CC(C)(C)NC(=O)C(=O)/C=C/c1ccccn1 | 27.7 | –
21 | COc1ccc(/C=C/C(=O)C(=O)NC(C)(C)C)cc1OC | 36.1 | inhibition [1]: 31%; inhibition [2]: 22.5%; Activity (dengue virus type 2 [3]): Active
22 | O=C(/C=C/c1ccccc1)C(=O)NCc1ccccc1 | 14.6 | –
23 | CN(C)C(=O)C(=O)/C=C/c1ccccc1 | 29 | –
24 | COc1ccc(/C=C/C(=O)C(=O)NC(C)(C)C)cc1 | 16.7 | inhibition [1]: 27.3%; inhibition [2]: 14.2%
25 | Cn1cc(/C=C/C(=O)C(=O)NC(C)(C)C)c2ccccc21 | 31.3 | –
26 | COc1cccc(/C=C/C(=O)C(=O)NC(C)(C)C)c1 | 17.8 | –
27 | CC(C)(C)NC(=O)C(=O)/C=C/c1cccs1 | 27.6 | –

Row | Structure (SMILES) | inhibition (Dengue virus) [%] | other results
28 | CN(C)c1ccc(/C=C/C(=O)C(=O)NC(C)(C)C)cc1 | 13.8 | inhibition [1]: 33.9%; inhibition [2]: 28.9%
29 | O=C(/C=C/c1ccccc1)C(=O)N1CCOCC1 | 30.8 | –
30 | CC(C)(C)NC(=O)C(=O)/C=C/c1ccc2ccccc2c1 | 8.9 | –
31 | C/C(=C\c1ccccc1)C(=O)C(=O)NC(C)(C)C | 25.6 | inhibition [1]: 0%; inhibition [2]: 5.7%
32 | O=C(/C=C/c1ccccc1)C(=O)NCC1CCCO1 (stereo unspecified) | 28.9 | –
33 | CC(C)(C)NC(=O)C1(/C=C/c2ccccc2)CO1 (stereo unspecified) | 12.6 | inhibition [1]: 20.3%; inhibition [2]: 12.1%
34 | CC(C)(C)NC(=O)C(=O)/C=C/c1ccc(Br)cc1 | 15.1 | –
35 | CC(C)(C)NC(=O)C(=O)/C=C/c1ccc(C#N)cc1 | 13.5 | –
36 | COc1ccc(/C=C/C(=O)C(=O)NC(C)(C)C)c(OC)c1OC | 27.8 | –
37 | O=C(/C=C/c1ccccc1)C(=O)NCc1ccccn1 | 29.4 | –
38 | O=C(/C=C/c1ccccc1)C(=O)NCCO | 26.1 | –
39 | CC(=O)Nc1ccc(/C=C/C(=O)C(=O)NC(C)(C)C)cc1 | 32.9 | –
40 | CC(C)(C)NC(=O)C(=O)/C=C/c1cccnc1 | 23.3 | –
41 | CC(=O)n1cc(/C=C/C(=O)C(=O)NC(C)(C)C)c2ccccc21 | 29.8 | –
42 | CC(=O)OCCNC(=O)C(=O)/C=C/c1ccccc1 | 35.8 | inhibition [1]: 29.8%; inhibition [2]: 16.3%
43 | COC(=O)[C@H](CO)NC(=O)C(=O)/C=C/c1ccccc1 | 35.1 | inhibition [1]: 27.5%; inhibition [2]: 12.6%
44 | CC(C)(C)NC(=O)C(=O)c1ccccc1 | 6.9 | –
45 | CNC(=O)/C=C/c1ccccc1 | 15.2 | –
46 | CC(C)(C)NC(=O)C(=O)C1CCCCC1 | 21.5 | –
47 | CC(C)(C)NC(=O)C(=O)Cc1ccccc1 | 20.4 | –
48 | COc1ccccc1/C=C/C(=O)C(=O)NC(C)(C)C | 23.3 | –
49 | CC(C)NC(=O)C(=O)/C=C/c1ccccc1 | 23.8 | –
50 | CC(C)(C)NC(=O)C(=O)/C=C/c1ccc(N)cc1 | 40.6 | inhibition [1]: 39.5%; inhibition [2]: 21.1%
51 | O=C(/C=C/c1ccccc1)C(=O)NC1CCCCC1 | 14.5 | –
52 | CC(C)(C)NC(=O)C(=O)/C=C/c1cccc(F)c1 | 16.8 | –
53 | CCCCCNC(=O)C(=O)/C=C/c1ccccc1 | 25.9 | –
